{"data": "Measurements collected from several papers", "CDK2": "Cyclin-dependent kinase 2 (CDK2, Homo sapiens, UniProt P24941)", "CDK2 with cyclin A": "Cyclin-dependent kinase 2, with cyclin A (CDK2, Homo sapiens, UniProt P24941)", "CDK2 with cyclin E": "Cyclin-dependent kinase 2, with cyclin E (CDK2, Homo sapiens, UniProt P24941)", "CDK2 with cyclin E1": "Cyclin-dependent kinase 2, with cyclin E1 (CDK2, Homo sapiens, UniProt P24941)", "note": "pIC50, pKd: −log10 of the molar value."}
{"SMILES": "c1ccc(CNc2ncnc3nc[nH]c23)cc1", "target": "Cyclin-dependent kinase 2, with cyclin A (CDK2, Homo sapiens, UniProt P24941, F80G)", "observed": "enzyme activity", "action": "inhibitor", "method": "radiometric", "endpoint": "pIC50", "result": "~6.00"}
{"SMILES": "CN(C)CCNS(=O)(=O)c1ccc(N/C=C2\\C(=O)Nc3ccccc32)cc1", "target": "CDK2", "observed": "binding", "endpoint": "pKd", "result": 5.97}
{"SMILES": "O=S(=O)(/C=C/c1ccc(C(F)(F)F)cc1)c1ccc(-c2csc(-c3ccccc3)n2)cc1", "target": "CDK2", "observed": "enzyme activity", "action": "inhibitor", "method": "mobility shift", "endpoint": "pIC50", "result": 4.59}
{"SMILES": "O=C(Nc1cc(C2CCCCC2)[nH]n1)c1ccc(Br)cc1", "target": "CDK2", "observed": "thermal stability", "method": "DSF", "endpoint": "pKd", "result": "< 4.00"}
{"SMILES": "CN1CCC(c2c(O)cc(O)c3c(=O)cc(-c4ccccc4)oc23)C(O)C1 (centres unmarked)", "target": "CDK2 with cyclin A", "observed": "enzyme activity", "action": "inhibitor", "endpoint": "pIC50", "result": 6.71}
{"SMILES": "CN(C)CCNC1=Nc2ccccc2-c2[nH]c3ccccc3c2C1", "target": "CDK2 with cyclin E", "observed": "enzyme activity", "action": "inhibitor", "method": "radiometric", "endpoint": "pIC50", "result": 4.14}
{"SMILES": "O=c1cc(-c2ccccc2)oc2ccc3ccccc3c12", "target": "CDK2 with cyclin E1", "observed": "enzyme activity", "action": "inhibitor", "method": "ADP detection", "endpoint": "pIC50", "result": "< 5.00"}
{"SMILES": "C=CC(=O)Nc1ccc(N2CCC[C@@H](Nc3ncc(Cl)c(-c4c[nH]c5ccccc45)n3)C2)c(F)c1", "target": "CDK2 with cyclin A", "observed": "enzyme activity", "action": "inhibitor", "method": "FRET", "endpoint": "pIC50", "result": 5.40}
{"SMILES": "Cc1cc(Nc2cc3ncccc3c(N[C@@H]3C[C@H]4CC[C@@H](C3)N4CCC#N)n2)n[nH]1", "target": "CDK2", "observed": "binding", "method": "competition with immobilised ligand", "endpoint": "pKd", "result": 6.12}
{"SMILES": "CN(C)CCNc1nc2ccccc2c2[nH]c3ccccc3c12", "target": "CDK2 with cyclin E", "observed": "enzyme activity", "action": "inhibitor", "method": "radiometric", "endpoint": "pIC50", "result": 4.15}
{"SMILES": "COc1cccc(OC)c1CNC(=O)c1ccc2c(c1)C(=NNc1ccc(S(N)(=O)=O)cc1)C(=O)N2", "target": "CDK2", "observed": "binding", "endpoint": "pKd", "result": 7.65}
{"SMILES": "COc1c(C(=O)/C=C(\\O)c2ccccc2)ccc2occc12", "target": "CDK2 with cyclin E1", "observed": "enzyme activity", "action": "inhibitor", "method": "ADP detection", "endpoint": "pIC50", "result": "< 4.00"}
{"SMILES": "C=CC(=O)Nc1ccc(O[C@@H]2CCC[C@@H](Nc3ncc(Cl)c(-c4c[nH]c5ccccc45)n3)C2)cc1", "target": "CDK2 with cyclin A", "observed": "enzyme activity", "action": "inhibitor", "method": "FRET", "endpoint": "pIC50", "result": "< 5.00"}
{"SMILES": "OCc1c(-c2ccc(F)cc2)nc2sc3c(n12)CCCC3", "target": "CDK2", "observed": "enzyme activity", "action": "inhibitor", "method": "mobility shift", "endpoint": "pIC50", "result": 4.72}
